Series [1] has as its system COLO 320. The experiment in a line: Induction of apoptosis in human COLO320 cells preincubated assessed as late apoptosis at 20 uM for 40 mins measured after 24 hrs using annexin V/propidium iodide staining by flow cytometry. The class given is functional. The procedure, abridged: (§1)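 COLO 320 MDR cells at 2 × 10^5/mL were exposed to agent for 40 min at 37 °C, with 1% DMSO as solvent control. Cells were then washed twice in PBS and cultured overnight at 37 °C, 5% CO2. After 24 h, supernatant and trypsin-detached cells were pooled and centrifuged. Staining used an annexin V-FITC/propidium iodide kit (rapid protocol), read immediately by flow cytometry.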
For orientation: A flow cytometer gives signals particle by particle.

The target in series [2] is T1, ATP-dependent translocase ABCB1 (Homo sapiens, UniProt P08183). The experiment in a line: Inhibition of MDR1-mediated rhodamine 123 uptake expressed in mouse L5178Y cells assessed as fluorescence activity ratio at 2 ug/mL after 10 mins by flow cytometry relative to parent cells. The settings on record: in the assay text read “2 uM” for “2 ug/mL”. The class given is cell-based. The method, boiled down: (§2)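 Mouse L5178Y cells, parental and human MDR1-transfected (kept with 60 ng/mL colchicine), were held at 2 × 10^6/mL in serum-free McCoy's 5A and given compound (2, 6, 20, 60 μM) for 10 min at room temperature. […] Rhodamine-123 (5.2 μM final) followed for 20 min at 37 °C; cells were washed twice into PBS. FL-1 of 10 000 cells was read by flow cytometry. FAR = treated/untreated MDR versus PAR.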
T1 sequence (P08183 whole entry): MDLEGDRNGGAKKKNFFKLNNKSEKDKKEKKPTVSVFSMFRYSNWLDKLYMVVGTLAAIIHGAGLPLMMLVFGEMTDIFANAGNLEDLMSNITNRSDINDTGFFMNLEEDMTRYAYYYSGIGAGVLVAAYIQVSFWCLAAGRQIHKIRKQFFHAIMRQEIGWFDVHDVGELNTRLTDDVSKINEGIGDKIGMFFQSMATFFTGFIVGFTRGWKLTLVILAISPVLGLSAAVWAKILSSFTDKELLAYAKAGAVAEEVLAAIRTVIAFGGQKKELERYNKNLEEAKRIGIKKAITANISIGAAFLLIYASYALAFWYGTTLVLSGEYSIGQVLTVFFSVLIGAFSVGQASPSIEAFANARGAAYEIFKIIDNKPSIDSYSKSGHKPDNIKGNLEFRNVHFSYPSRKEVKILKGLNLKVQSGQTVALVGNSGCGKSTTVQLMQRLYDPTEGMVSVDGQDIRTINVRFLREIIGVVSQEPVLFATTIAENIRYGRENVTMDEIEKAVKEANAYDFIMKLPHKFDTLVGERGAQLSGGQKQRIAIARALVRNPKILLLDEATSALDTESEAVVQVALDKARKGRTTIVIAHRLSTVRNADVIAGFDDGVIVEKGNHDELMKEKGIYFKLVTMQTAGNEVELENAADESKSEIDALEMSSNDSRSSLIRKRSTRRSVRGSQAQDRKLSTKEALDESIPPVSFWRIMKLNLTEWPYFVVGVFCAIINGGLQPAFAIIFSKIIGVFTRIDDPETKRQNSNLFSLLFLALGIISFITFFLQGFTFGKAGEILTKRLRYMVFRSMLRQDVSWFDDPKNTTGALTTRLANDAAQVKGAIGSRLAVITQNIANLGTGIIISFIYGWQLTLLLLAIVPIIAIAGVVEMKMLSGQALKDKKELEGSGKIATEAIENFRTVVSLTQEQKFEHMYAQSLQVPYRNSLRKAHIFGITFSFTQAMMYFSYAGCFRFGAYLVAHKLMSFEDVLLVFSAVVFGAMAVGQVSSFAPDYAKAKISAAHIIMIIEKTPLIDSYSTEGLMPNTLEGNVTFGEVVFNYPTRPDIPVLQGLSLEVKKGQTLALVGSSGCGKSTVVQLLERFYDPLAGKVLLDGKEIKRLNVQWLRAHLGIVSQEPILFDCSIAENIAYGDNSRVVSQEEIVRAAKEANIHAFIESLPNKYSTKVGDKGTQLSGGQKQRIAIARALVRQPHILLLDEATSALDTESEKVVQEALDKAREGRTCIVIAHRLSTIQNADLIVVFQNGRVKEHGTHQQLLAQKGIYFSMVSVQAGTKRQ

Series [3] deals with T1, ATP-dependent translocase ABCB1. The series can be described thus: Inhibition of MDR1-mediated rhodamine 123 uptake expressed in mouse L5178Y cells assessed as fluorescence activity ratio at 60 ug/mL after 10 mins by flow cytometry relative to parent cells. As to conditions: in the assay text read “60 uM” for “60 ug/mL”. Format: cell-based. The method, boiled down: as §2

Series [4] is described as follows: Induction of cell death in human COLO320 cells preincubated at 20 uM for 40 mins measured after 24 hrs using annexin V/propidium iodide staining by flow cytometry. The class given is functional, COLO 320. The procedure, abridged:
(§3)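 COLO 320 MDR cells in RPMI 1640 with 10% FBS, at 2 × 10^5/mL, were exposed for 40 min at 37 °C, with 1% DMSO as the solvent control. Cells were washed twice in PBS, then kept in medium overnight at 37 °C, 5% CO2. After 24 h, supernatant and trypsin-detached cells were pelleted and resuspended in PBS. Annexin V-FITC/PI quadrants were read by flow cytometry.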

In series [5] the test system is COLO 320. The series can be described thus: Induction of apoptosis in human COLO320 cells preincubated assessed as early apoptosis at 20 uM for 40 mins measured after 24 hrs using annexin V/propidium iodide staining by flow cytometry. The class given is functional. The method, boiled down: as §1
Series [6] addresses T1, ATP-dependent translocase ABCB1. The series can be described thus: Inhibition of MDR1-mediated rhodamine 123 uptake expressed in mouse L5178Y cells assessed as fluorescence activity ratio at 6 uM after 10 mins by flow cytometry relative to parent cells.
The target is the same in series [7]. The series can be described thus: Inhibition of MDR1-mediated rhodamine 123 uptake expressed in human COLO320 cells assessed as fluorescence activity ratio at 20 ug/mL after 10 mins by flow cytometry relative to parent cells. Format: cell-based. As to conditions: in the assay text read “20 uM” for “20 ug/mL”. The method, boiled down:
(§4)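 COLO 320 MDR cells (and COLO 205) were held at 1 × 10^6/mL in serum-free RPMI 1640 and given compound (2 or 20 μM) for 10 min at room temperature. […] Rhodamine-123 (5.2 μM final) followed for 20 min at 37 °C; cells were washed twice into PBS. FL-1 of 10 000 cells was read by flow cytometry. FAR was calculated from treated/untreated resistant versus sensitive cells.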

The target is the same in series [8]. The series can be described thus: Inhibition of MDR1-mediated rhodamine 123 uptake expressed in mouse L5178Y cells assessed as fluorescence activity ratio at 20 ug/mL after 10 mins by flow cytometry relative to parent cells. The class given is cell-based. The settings on record: in the assay text read “20 uM” for “20 ug/mL”. The method, boiled down: as §2
Series [9] has the same target. The experiment in a line: Inhibition of MDR1-mediated rhodamine 123 uptake expressed in human COLO320 cells assessed as fluorescence activity ratio at 2 ug/mL after 10 mins by flow cytometry relative to parent cells. Format: cell-based. The settings on record: in the assay text read “2 uM” for “2 ug/mL”. The method, boiled down: as §4
For series [10] the target is unchanged. The experiment in a line: Inhibition of MDR1-mediated rhodamine 123 uptake expressed in mouse L5178Y cells assessed as fluorescence activity ratio at 2 uM after 10 mins by flow cytometry relative to parent cells.
Series [11] has the same target. The series can be described thus: Inhibition of MDR1-mediated rhodamine 123 uptake expressed in human COLO320 cells assessed as fluorescence activity ratio at 2 uM after 10 mins by flow cytometry relative to parent cells.
Series [12] relates to COLO 320. The experiment in a line: Induction of apoptosis in human COLO320 cells preincubated assessed as late apoptosis at 200 uM for 40 mins measured after 24 hrs using annexin V/propidium iodide staining by flow cytometry. The class given is functional. The procedure, abridged: as §1
Series [13] can be described thus: Induction of cell death in human COLO320 cells preincubated at 200 uM for 40 mins measured after 24 hrs using annexin V/propidium iodide staining by flow cytometry. Format: functional, COLO 320. The method, boiled down:
as §3

Series [14] deals with COLO 320. The series can be described thus: Induction of apoptosis in human COLO320 cells preincubated assessed as early apoptosis at 200 uM for 40 mins measured after 24 hrs using annexin V/propidium iodide staining by flow cytometry. The class given is functional. The method, boiled down: as §1

This passage reports Activity and Ratio results from ChEMBL document CHEMBL2176993, “Jatrophane diterpenes from Euphorbia mellifera and their activity as P-glycoprotein modulators on multidrug-resistant mouse lymphoma and human colon adenocarcinoma cells” (J Nat Prod, 2012).

In the case of `CC(=O)O[C@@H]1[C@@H](OC(C)=O)C(C)(C)/C=C/[C@H](C)C(=O)[C@@]2(OC(C)=O)C[C@@H](C)[C@H](OC(=O)c3ccccc3)/C2=C/[C@](C)(O)[C@H]1OC(C)=O`, the results for the Activity in [1], in series [4] and in series [5] were 4.6%, 0.9% and 4.4%, respectively. The Ratio in series [2] is given as 0.9; in series [3] it was 43.4; in series [6], 1.4; in series [7], 3; in series [8], 10.1; in series [9], 0.7.
In the case of `CC(=O)O[C@H]1[C@H](OC(C)=O)/C(C)=C\[C@H]2[C@@H](OC(=O)c3ccccc3)[C@H](C)C[C@]2(O)C(=O)[C@@H](C)/C=C/C(C)(C)[C@@H]1OC(C)=O` (relative stereo) [EUPHOMELLIFERINE], the Activity in series [1] is reported as 4.97%; in series [4], 0.74%; in series [5] it was 6.72%. Besides, the Ratio in series [2] is recorded as 1.1; in series [3], 72.9; in series [6] it was 2.9; in series [7], 5.1; in series [8], 12.1; in [9] it was 1.1.
Consider `CC(=O)O[C@H]1[C@H](OC(C)=O)/C(C)=C\[C@H]2[C@@H](OC(=O)c3ccccc3)[C@@H](C)C[C@]2(OC(C)=O)[C@@H](OC(C)=O)[C@@H](C)/C=C/C(C)(C)[C@@H]1OC(C)=O` (relative stereo) [EUPHOMELLIFERENE A], for which the Activity is on record as 7.7% in series [1], 1.11% in series [4] and 5.39% in series [5]. Besides, the Ratio in [3] amounted to 82.2; in series [10], 1.2; in series [11] it was 2; in [6] it was 12.4; in series [7], 5.5; in [8], 23.1.
As for `c1ccc2c(c1)Nc1c(ccc3ccccc13)S2`, the Activity in series [12] was 58.56%; in series [13], 3.24%; in series [14], 17.55%.
Consider `CC(=O)O[C@H]1[C@H](OC(C)=O)/C(C)=C\[C@H]2[C@@H](OC(=O)c3ccccc3)[C@@H](C)C[C@]2(O)[C@@H](OC(C)=O)[C@@H](C)/C=C/C(C)(C)[C@@H]1OC(C)=O` (relative stereo) [EUPHOMELLIFERENE B], for which the Activity in [1] was found to be 4.93%; in series [4], 1.11%; in [5], 3%. The Ratio is reported as 1.1 in [2]; 36.1 in series [3]; 1.4 in series [6]; 2.8 in series [7]; 1.6 in series [8]; 0.8 in [9].
